# Experiments:
# [1] = Cytotoxicity against human HepG2A16 cells by MTT assay; assay type: cell-based; conditions: HepG2A16 cells
# Method in brief: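 MTT viability assay on HepG2-A16 cells, giving CC50 values.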
# Plasmodium falciparum [2] = assay: Antiplasmodial activity against multidrug-resistant Plasmodium falciparum FCR-3 by [3H]-hypoxanthine incorporation assay; assay type: functional, organism-based, FCR-3/Gambia; conditions: Plasmodium falciparum, FCR-3/Gambia
# Method in brief: (§1)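 Blood-stage P. falciparum 3D7 and FCR-3 were tested by a modified [3H]-hypoxanthine incorporation assay. Chloroquine was the reference in all runs.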
# [3] = Selectivity index, ratio of CC50 for human HepG2A16 cells by MTT assay to IC50 for multidrug-resistant Plasmodium falciparum FCR-3; assay type: toxicity; conditions: HepG2A16 cells, read-out: Ratio CC50/IC50
# Method in brief: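 HepG2-A16 human hepatoma cells were tested by MTT viability assay to give CC50. Blood-stage activity was measured against the multidrug-resistant P. falciparum FCR-3 strain by [3H]-hypoxanthine incorporation to give IC50. SI = CC50 HepG2 / FCR-3 IC50.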
# Plasmodium falciparum [4] = assay: Antiplasmodial activity against chloroquine-sensitive Plasmodium falciparum 3D7 by [3H]-hypoxanthine incorporation assay; assay type: functional, organism-based; conditions: Plasmodium falciparum, 3D7; method in brief: as §1
# [5] = Genotoxicity in Salmonella typhimurium TA1535 harboring pSK1002 assessed as umu gene induction at 0.031 mg/ml in presence of Sprague-Dawley rat liver S9 fraction after by SOS/umu assay relative to control; assay type: toxicity, organism-based; conditions: salmonella enterica subsp. enterica serovar typhimurium, read-out: FC
# [6] = Genotoxicity in Salmonella typhimurium TA1535 harboring pSK1002 assessed as survival at 0.016 mg/ml in presence of Sprague-Dawley rat liver S9 fraction after by SOS/umu assay relative to control; assay type: toxicity, organism-based; conditions: salmonella enterica subsp. enterica serovar typhimurium, read-out: Survival
# [7] = Genotoxicity in Salmonella typhimurium TA1535 harboring pSK1002 assessed as umu gene induction at 0.002 mg/ml in presence of Sprague-Dawley rat liver S9 fraction after by SOS/umu assay relative to control; assay type: toxicity, organism-based; conditions: salmonella enterica subsp. enterica serovar typhimurium, read-out: FC
# [8] = Genotoxicity in Salmonella typhimurium TA1535 harboring pSK1002 assessed as survival at 0.016 mg/ml in absence of Sprague-Dawley rat liver S9 fraction after by SOS/umu assay relative to control; assay type: toxicity, organism-based; conditions: salmonella enterica subsp. enterica serovar typhimurium, read-out: Survival
# [9] = Genotoxicity in Salmonella typhimurium TA1535 harboring pSK1002 assessed as umu gene induction at 0.031 mg/ml in absence of Sprague-Dawley rat liver S9 fraction after by SOS/umu assay relative to control; assay type: toxicity, organism-based; conditions: salmonella enterica subsp. enterica serovar typhimurium, read-out: FC
# [10] = Genotoxicity in Salmonella typhimurium TA1535 harboring pSK1002 assessed as survival at 0.031 mg/ml in presence of Sprague-Dawley rat liver S9 fraction after by SOS/umu assay relative to control; assay type: toxicity, organism-based; conditions: salmonella enterica subsp. enterica serovar typhimurium, read-out: Survival
# [11] = Genotoxicity in Salmonella typhimurium TA1535 harboring pSK1002 assessed as survival at 0.002 mg/ml in absence of Sprague-Dawley rat liver S9 fraction after by SOS/umu assay relative to control; assay type: toxicity, organism-based; conditions: salmonella enterica subsp. enterica serovar typhimurium, read-out: Survival
# [12] = Genotoxicity in Salmonella typhimurium TA1535 harboring pSK1002 assessed as umu gene induction at 0.004 mg/ml in presence of Sprague-Dawley rat liver S9 fraction after by SOS/umu assay relative to control; assay type: toxicity, organism-based; conditions: salmonella enterica subsp. enterica serovar typhimurium, read-out: FC
# [13] = Genotoxicity in Salmonella typhimurium TA1535 harboring pSK1002 assessed as survival at 0.004 mg/ml in absence of Sprague-Dawley rat liver S9 fraction after by SOS/umu assay relative to control; assay type: toxicity, organism-based; conditions: salmonella enterica subsp. enterica serovar typhimurium, read-out: Survival
# [14] = Genotoxicity in Salmonella typhimurium TA1535 harboring pSK1002 assessed as umu gene induction at 0.008 mg/ml in presence of Sprague-Dawley rat liver S9 fraction after by SOS/umu assay relative to control; assay type: toxicity, organism-based; conditions: salmonella enterica subsp. enterica serovar typhimurium, read-out: FC
# [15] = Genotoxicity in Salmonella typhimurium TA1535 harboring pSK1002 assessed as survival at 0.002 mg/ml in presence of Sprague-Dawley rat liver S9 fraction after by SOS/umu assay relative to control; assay type: toxicity, organism-based; conditions: salmonella enterica subsp. enterica serovar typhimurium, read-out: Survival
# [16] = Genotoxicity in Salmonella typhimurium TA1535 harboring pSK1002 assessed as umu gene induction at 0.008 mg/ml in absence of Sprague-Dawley rat liver S9 fraction after by SOS/umu assay relative to control; assay type: toxicity, organism-based; conditions: salmonella enterica subsp. enterica serovar typhimurium, read-out: FC
# [17] = Genotoxicity in Salmonella typhimurium TA1535 harboring pSK1002 assessed as survival at 0.004 mg/ml in presence of Sprague-Dawley rat liver S9 fraction after by SOS/umu assay relative to control; assay type: toxicity, organism-based; conditions: salmonella enterica subsp. enterica serovar typhimurium, read-out: Survival
# [18] = Genotoxicity in Salmonella typhimurium TA1535 harboring pSK1002 assessed as umu gene induction at 0.001 mg/ml in absence of Sprague-Dawley rat liver S9 fraction after by SOS/umu assay relative to control; assay type: toxicity, organism-based; conditions: salmonella enterica subsp. enterica serovar typhimurium, read-out: FC
# [19] = Genotoxicity in Salmonella typhimurium TA1535 harboring pSK1002 assessed as survival at 0.008 mg/ml in absence of Sprague-Dawley rat liver S9 fraction after by SOS/umu assay relative to control; assay type: toxicity, organism-based; conditions: salmonella enterica subsp. enterica serovar typhimurium, read-out: Survival
# [20] = Genotoxicity in Salmonella typhimurium TA1535 harboring pSK1002 assessed as umu gene induction at 0.004 mg/ml in absence of Sprague-Dawley rat liver S9 fraction after by SOS/umu assay relative to control; assay type: toxicity, organism-based; conditions: salmonella enterica subsp. enterica serovar typhimurium, read-out: FC
# [21] = Genotoxicity in Salmonella typhimurium TA1535 harboring pSK1002 assessed as umu gene induction at 0.001 mg/ml in presence of Sprague-Dawley rat liver S9 fraction after by SOS/umu assay relative to control; assay type: toxicity, organism-based; conditions: salmonella enterica subsp. enterica serovar typhimurium, read-out: FC
# [22] = Genotoxicity in Salmonella typhimurium TA1535 harboring pSK1002 assessed as umu gene induction at 0.002 mg/ml in absence of Sprague-Dawley rat liver S9 fraction after by SOS/umu assay relative to control; assay type: toxicity, organism-based; conditions: salmonella enterica subsp. enterica serovar typhimurium, read-out: FC
# [23] = Genotoxicity in Salmonella typhimurium TA1535 harboring pSK1002 assessed as survival at 0.001 mg/ml in absence of Sprague-Dawley rat liver S9 fraction after by SOS/umu assay relative to control; assay type: toxicity, organism-based; conditions: salmonella enterica subsp. enterica serovar typhimurium, read-out: Survival
# [24] = Genotoxicity in Salmonella typhimurium TA1535 harboring pSK1002 assessed as umu gene induction at 0.016 mg/ml in presence of Sprague-Dawley rat liver S9 fraction after by SOS/umu assay relative to control; assay type: toxicity, organism-based; conditions: salmonella enterica subsp. enterica serovar typhimurium, read-out: FC
# [25] = Genotoxicity in Salmonella typhimurium TA1535 harboring pSK1002 assessed as survival at 0.031 mg/ml in absence of Sprague-Dawley rat liver S9 fraction after by SOS/umu assay relative to control; assay type: toxicity, organism-based; conditions: salmonella enterica subsp. enterica serovar typhimurium, read-out: Survival
# [26] = Genotoxicity in Salmonella typhimurium TA1535 harboring pSK1002 assessed as survival at 0.008 mg/ml in presence of Sprague-Dawley rat liver S9 fraction after by SOS/umu assay relative to control; assay type: toxicity, organism-based; conditions: salmonella enterica subsp. enterica serovar typhimurium, read-out: Survival
# [27] = Genotoxicity in Salmonella typhimurium TA1535 harboring pSK1002 assessed as survival at 0.001 mg/ml in presence of Sprague-Dawley rat liver S9 fraction after by SOS/umu assay relative to control; assay type: toxicity, organism-based; conditions: salmonella enterica subsp. enterica serovar typhimurium, read-out: Survival
# [28] = Genotoxicity in Salmonella typhimurium TA1535 harboring pSK1002 assessed as umu gene induction at 0.016 mg/ml in absence of Sprague-Dawley rat liver S9 fraction after by SOS/umu assay relative to control; assay type: toxicity, organism-based; conditions: salmonella enterica subsp. enterica serovar typhimurium, read-out: FC
smiles,measurement,setting,value
COc1ccc(C(O)CCN2CC=C(c3ccc(F)cc3)CC2)cc1 (stereo unspecified),CC50,[1],152 µM
same,IC50,Plasmodium falciparum [2],11.5 µM
same,selectivity ratio,[3],13
same,IC50,Plasmodium falciparum [4],18.2 µM
O=[N+]([O-])c1cc(C(F)(F)F)ccc1N1CCN(CCC(O)c2ccc(F)c3ccccc23)CC1 (stereo unspecified),IC50,Plasmodium falciparum [2],5 µM
O=[N+]([O-])c1ccc(N2CCC(NCCC(O)c3ccccc3)CC2)c(C(F)(F)F)c1 (stereo unspecified),CC50,[1],27.6 µM
same,IC50,Plasmodium falciparum [2],1.8 µM
same,selectivity ratio,[3],15
same,IC50,Plasmodium falciparum [4],4.42 µM
COc1ccccc1N1CCN(CCC(O)c2ccc(-c3ccccc3)cc2)CC1 (stereo unspecified),CC50,[1],24.4 µM
same,IC50,Plasmodium falciparum [2],2.78 µM
same,selectivity ratio,[3],9
same,IC50,Plasmodium falciparum [4],7.25 µM
OC(CCN1CC=C(c2ccc(F)cc2)CC1)c1ccc(Cl)cc1 (stereo unspecified),CC50,[1],110 µM
same,IC50,Plasmodium falciparum [2],2.29 µM
same,selectivity ratio,[3],48
same,IC50,Plasmodium falciparum [4],3.57 µM
O=[N+]([O-])c1ccc(N2CCN(CCC(O)c3ccc(F)c4ccccc34)CC2)c(C(F)(F)F)c1 (stereo unspecified),IC50,Plasmodium falciparum [2],0.5 µM
COC(=O)c1ccc(C(O)CCN2CC=C(c3ccc(F)cc3)CC2)cc1 (stereo unspecified),fold induction at 0.031 mg/ml,[5],0.7
same,viability at 0.016 mg/ml,[6],103%
same,fold induction at 0.002 mg/ml,[7],1
same,viability at 0.016 mg/ml,[8],89.4%
same,fold induction at 0.031 mg/ml,[9],0.9
same,viability at 0.031 mg/ml,[10],138%
same,CC50,[1],509 µM
same,viability at 0.002 mg/ml,[11],109%
same,fold induction at 0.004 mg/ml,[12],0.9
same,viability at 0.004 mg/ml,[13],99.4%
same,fold induction at 0.008 mg/ml,[14],1
same,viability at 0.002 mg/ml,[15],103%
same,fold induction at 0.008 mg/ml,[16],0.9
same,viability at 0.004 mg/ml,[17],101%
same,fold induction at 0.001 mg/ml,[18],0.7
same,IC50,Plasmodium falciparum [2],1.13 µM
same,viability at 0.008 mg/ml,[19],97.5%
same,fold induction at 0.004 mg/ml,[20],0.8
same,fold induction at 0.001 mg/ml,[21],0.8
same,fold induction at 0.002 mg/ml,[22],0.9
same,selectivity ratio,[3],451
same,viability at 0.001 mg/ml,[23],124%
same,fold induction at 0.016 mg/ml,[24],1
same,viability at 0.031 mg/ml,[25],94.4%
same,IC50,Plasmodium falciparum [4],10.5 µM
same,viability at 0.008 mg/ml,[26],104%
same,viability at 0.001 mg/ml,[27],110%
same,fold induction at 0.016 mg/ml,[28],1
N#Cc1ccc(C(O)CCNC2CCN(c3ccc([N+](=O)[O-])cc3C(F)(F)F)CC2)cc1 (stereo unspecified),CC50,[1],23 µM
same,IC50,Plasmodium falciparum [2],2.02 µM
same,selectivity ratio,[3],11
same,IC50,Plasmodium falciparum [4],4.22 µM
OC(CCN1CC=C(c2ccc(F)cc2)CC1)c1ccc(Br)cc1 (stereo unspecified),CC50,[1],109 µM
same,IC50,Plasmodium falciparum [2],2.68 µM
same,selectivity ratio,[3],41
same,IC50,Plasmodium falciparum [4],5.42 µM
COc1ccccc1N1CCN(CCC(O)c2ccc3ccccc3c2)CC1 (stereo unspecified),CC50,[1],95 µM
same,IC50,Plasmodium falciparum [2],2.63 µM
same,selectivity ratio,[3],36
same,IC50,Plasmodium falciparum [4],4.08 µM
OC(CCN1CCN(c2ccc(C(F)(F)F)cc2)CC1)c1ccc(F)c2ccccc12 (stereo unspecified),IC50,Plasmodium falciparum [2],0.93 µM
O=[N+]([O-])c1ccc(N2CCC(NCCC(O)c3ccc(F)c(Cl)c3)CC2)c(C(F)(F)F)c1 (stereo unspecified),CC50,[1],4.61 µM
same,IC50,Plasmodium falciparum [2],0.51 µM
same,selectivity ratio,[3],9
same,IC50,Plasmodium falciparum [4],0.71 µM
OC(CCN1CC=C(c2ccc(F)cc2)CC1)c1ccccc1 (stereo unspecified),CC50,[1],121 µM
same,IC50,Plasmodium falciparum [2],9.04 µM
same,selectivity ratio,[3],13
same,IC50,Plasmodium falciparum [4],10.6 µM
O=[N+]([O-])c1ccc(N2CCC(NCCC(O)c3ccc(F)c(F)c3)CC2)c(C(F)(F)F)c1 (stereo unspecified),CC50,[1],13.3 µM
same,IC50,Plasmodium falciparum [2],0.53 µM
same,selectivity ratio,[3],25
same,IC50,Plasmodium falciparum [4],0.67 µM
COc1ccccc1N1CCN(CCC(O)c2ccccc2)CC1 (stereo unspecified),CC50,[1],> 612 µM
same,IC50,Plasmodium falciparum [2],15.7 µM
same,selectivity ratio,[3],> 39
same,IC50,Plasmodium falciparum [4],13.9 µM
COc1ccc(C(O)CCN2CCN(c3ccccc3OC)CC2)cc1 (stereo unspecified),CC50,[1],371 µM
same,IC50,Plasmodium falciparum [2],7.98 µM
same,selectivity ratio,[3],46
same,IC50,Plasmodium falciparum [4],10.5 µM
OC(CCN1CC=C(c2ccc(F)cc2)CC1)c1ccc(F)c(Cl)c1 (stereo unspecified),CC50,[1],54.1 µM
same,IC50,Plasmodium falciparum [2],7.06 µM
same,selectivity ratio,[3],8
same,IC50,Plasmodium falciparum [4],2.27 µM
OC(CCN1CC=C(c2ccc(F)cc2)CC1)c1ccc(F)c(F)c1 (stereo unspecified),CC50,[1],97 µM
same,IC50,Plasmodium falciparum [2],2.01 µM
same,selectivity ratio,[3],48
same,IC50,Plasmodium falciparum [4],2.79 µM
COc1ccc(C(O)CCN2CC=C(c3ccc(F)cc3)CC2)c(OC)c1 (stereo unspecified),CC50,[1],91.4 µM
same,IC50,Plasmodium falciparum [2],9.48 µM
same,selectivity ratio,[3],10
same,IC50,Plasmodium falciparum [4],24.1 µM

# From ChEMBL document CHEMBL4152256, “Structure-activity relationship of new antimalarial 1-aryl-3-susbtituted propanol derivatives: Synthesis, preliminary toxicity profiling, parasite life cycle stage studies, target exploration, and targeted delivery” (Eur J Med Chem, 2018)
